Legend:
C57BL/6J mice [1] = experiment: Mechanical allodynia of hind paws; format: in vivo, mouse; conditions: 30 mg/kg ACY-1215 co-administered with 0.3 or 1 mg/kg IACS-010759
C57BL/6J mice [2] = experiment: Spontaneous pain; format: in vivo, mouse
C57BL/6J mice [3] = experiment: Sensorimotor function; format: in vivo, mouse
DRG neurons = experiment: Mitochondrial function; format: in vivo, mouse
C57BL/6J mice [4] = format: in vivo, mouse; conditions: 30 mg/kg ACY-1215 co-administered with IACS-010759
AML trial = format: in vivo, human; conditions: for Average highest lactate level during OXPHOS: AML
Method in brief: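 Both trials graded adverse events with NCI CTCAE v4.03. In the AML trial, all patients had close monitoring of lactate, blood pH and electrolytes. Patients with lactate >4 mmol/L, pH <7.30 and symptoms were hospitalised for at least 24 h. Dose-limiting lactic acidosis was lactate >4.0 mmol/L, pH <7.35, low CO2, raised anion gap and/or symptoms, confirmed by arterial sampling.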

Solid Tumor trial = format: in vivo, human; conditions: for Average highest lactate level during OXPHOS: Solid Tumors
relapsed/refractory AML = experiment: AML trial: response by European LeukemiaNet 2017; format: in vivo, human; conditions: n=17
Method in brief: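 Relapsed/refractory AML patients were dosed by cohort. Cohorts 1–2 got 0.5 or 1.0 mg on Day 1 and Day 8 of cycle 1, then daily in later cycles. Cohorts 3–4 got induction of 2.0 or 2.5 mg daily on Days 1–7. Maintenance followed at 0.5 mg once weekly (cohort 3) or 1.0 mg thrice weekly (cohort 4).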

advanced solid tumors = experiment: Solid Tumor trial: response by RECISTv1.1; format: in vivo, human
[5] = Human plasma concentrations of IACS-010759; format: in vivo
Method in brief: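 Patient plasma (50 μL) was extracted with acetonitrile containing diclofenac internal standard, vortexed 10 min and spun 2000 g for 10 min. Extract was diluted 1:1 with water for LC-MS/MS with the column at 40 °C. MRM transitions were m/z 563.1>172.1 for analyte and 295.9>151.2 for standard. The method was validated over 0.05–50.0 ng/mL.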

AML blasts [6] = experiment: Seahorse oxygen consumption rate of AML blasts from treated patients; format: cell-based, human
Method in brief: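 Fresh heparinised patient blood was mixed with equal-volume EasySep buffer and depleted of CD3/CD19-positive cells with an antibody cocktail. Isolated blasts were counted and used immediately for Seahorse basal and maximal OCR, normalised to cell number, with 2–6 technical replicates. Sampling was pre-dose (C1D1), after one week (C1D7/C1D14) and during extended dosing (C1D15/21/28). A two-sided paired t-test was used.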

AML blasts [7] = experiment: Ratio of mitochondrial to genomic DNA in AML blasts; format: cell-based, human; conditions: pre- vs post-dose Day 16/21/27/28; p=0.04
AML blasts [8] = experiment: Intracellular metabolites in AML blasts; format: cell-based, human
PDX AML-04030094 model = experiment: Survival of AML PDX mice; format: in vivo, mouse; conditions: 1 mg/kg oral, 5-days on/2-days off, NSG AML PDX mice
[9] = test system: blasts from the spleen of NSG mice; experiment: Baseline OCR of blasts from the spleen of NSG mice; format: in vivo, mouse; conditions: 0.1 and 0.3 mg/kg, 5-days on/2-days off
Method in brief: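 Female NSG mice received 250 cGy cesium irradiation 24 h before tail-vein injection of 0.5 × 10^5 AML PDX cells. Mice were randomized (n=9/group) to vehicle (0.5% methylcellulose) or 0.1, 0.3, 1 or 5 mg/kg test compound, 5 days on/2 days off. Spleens were taken at euthanasia for baseline OCR of blasts. N=5 biologically independent samples; two-sided unpaired t-test.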

[10] = Plasma lactate in NSG and B6 mice; format: in vivo, mouse; conditions: escalating doses
C57BL/6J mice [11] = experiment: Intraepidermal nerve fiber density in hind paw skin; format: in vivo, mouse; conditions: highest dose
Method in brief: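 Male C57BL/6J mice were given vehicle (0.5% methylcellulose) or 1 or 5 mg/kg test compound by oral gavage once daily, 5 days on/2 off, then a further 5 days on. Glabrous hind paw skin was collected 12 days after the final dose. PGP9.5-stained fibres crossing the collagen-stained dermal–epidermal junction were counted by confocal microscopy as IENFs/mm, five random images per mouse. n=12/8/8; one-way ANOVA with Dunnett's; mean ± SE.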

ATF3 = ATF3 expression in DRG; format: in vivo, mouse; conditions: 1 or 5 mg/kg
Method in brief: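 Mice received test compound (1 or 5 mg/kg) or vehicle orally, once daily, 5 days on/2 off, then another 5 days. DRG were taken 12 days after the last dose and processed as PFA-fixed, OCT-embedded 14 μm frozen sections. Sections were incubated overnight with anti-ATF3 (1:500) in PBS with 2% donkey serum and 0.1% saponin, then Alexa 594 secondary and DAPI. Imaging was confocal. Positive control was spared-nerve-injury DRG; staining was repeated three times.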

[12] = Plasma IACS-010759 exposure versus venous lactate in AML and Solid Tumor cohorts; format: in vivo, human
mitochondrial complex I = conditions: by binding the ND1 subunit at the entrance to the quinone binding channel; cited from earlier work
[13] = 30 mg/kg ACY-1215 co-administered with IACS-010759
[14] = end of the first 7-day QD dosing vs pre-treatment
[15] = blasts from Patient 17 (highest exposure), p<0.01

In the case of O=C(CCCCCCNC(=O)c1cnc(N(c2ccccc2)c2ccccc2)nc1)NO [ACY-1215, reference compound], the “effect on IACS-010759-induced mechanical allodynia” value (C57BL/6J mice [1]) is reported as “significantly attenuated”, the “effect on IACS-010759-induced spontaneous pain” value (C57BL/6J mice [2]; [13]) is reported as “prevented” and the “effect on IACS-010759-induced sensorimotor deficits” value (C57BL/6J mice [3]; [13]) is reported as “prevented”. The “effect on IACS-010759-induced reduction of OCR in the DRG” value (DRG neurons; [13]) was “did not prevent” and the “effect on IACS-010759-induced damage to the myelin of the sciatic nerve” value (C57BL/6J mice [4]) was “prevented”.
In the case of Cc1nc(-c2nc(-c3ccc(OC(F)(F)F)cc3)no2)nn1Cc1cccc(N2CCC(S(C)(=O)=O)CC2)c1 [IACS-010759], the “recommended phase 2 dose (RP2D)” value (AML trial; AML and Solid Tumor trials) is reported as “no RP2D was established”, the “grade 1–2 TRAE: elevated blood lactate” value (AML trial; AML trial patients) is reported as 35% and the “grade 1–2 TRAE: myalgia” value (AML trial; AML trial patients) is reported as 6%. For the same molecule, the “grade 1–2 TRAE: peripheral neuropathy” value (AML trial; AML trial patients) was 12%, the “grade ≥3 TRAE: peripheral neuropathy” value (AML trial; AML trial patients) was 6% and the “Average highest lactate level during OXPHOS” value (AML trial; NP (N=6)) was 3.9 mmol/L. The “Average highest lactate level during OXPHOS” value (AML trial; Non-NP (N=11)) was 3.0 mmol/L, the “patients with grade 1–3 peripheral neuropathy” value (Solid Tumor trial; Solid Tumor trial) was 11 patients and the “grade 1–2 TRAE: myalgia” value (Solid Tumor trial; Solid Tumor trial patients) was 30%. For the same molecule, the “grade 1–2 TRAE: peripheral neuropathy” value (Solid Tumor trial; Solid Tumor trial patients) was 35%, the “grade 1–2 TRAE: vomiting” value (Solid Tumor trial; Solid Tumor trial patients) was 30% and the “grade ≥3 TRAE: elevated blood lactate” value (Solid Tumor trial; Solid Tumor trial patients) was 9%. For the same molecule, the “grade ≥3 TRAE: nausea” value (Solid Tumor trial; Solid Tumor trial patients) was 9%, the “grade ≥3 TRAE: peripheral neuropathy” value (Solid Tumor trial; Solid Tumor trial patients) was 4% and the painful neuropathy (Solid Tumor trial; Solid Tumor trial patients) was “not observed”. The “Average highest lactate level during OXPHOS” value (Solid Tumor trial; NP (N=11)) was 4.5 mmol/L, the “Average highest lactate level during OXPHOS” value (Solid Tumor trial; Non-NP (N=12)) was 2.6 mmol/L and the “response (European LeukemiaNet 2017)” value (relapsed/refractory AML) was “No patient in the AML trial responded”. For the same molecule, the “patients with best response of RECISTv1.1 stable disease” value (advanced solid tumors) was “eight”, the “maintenance of plasma levels of ≥20 nM” value ([5]; AML and Solid Tumor trials, all dosing schedules) was “not maintained with any dosing schedule” and the terminal half-life ([5]; plasma, patients) was “approximately 16 hours”. The “patients with >25% reduction in baseline OCR in blasts” value (AML blasts [6]; [14]) was 6/12, the “patients with >25% reduction in maximal OCR in blasts” value (AML blasts [6]; [14]) was 8/12 and the “patients in whom the decrease in baseline OCR was not maintained” value (AML blasts [6]; extended dosing, among patients with >25% reduction) was 2/6. The “ratio between mitochondrial and genomic DNA in blasts” value (AML blasts [7]) was “significant increase”, the “NAD+ levels” value (AML blasts [8]; blasts from Patient 16) was “did not affect” and the “intracellular NMP, NDP and NTP levels” value (AML blasts [8]; blasts from Patient 16 (weakest exposure)) was “did not affect levels of NMP, NDP, and NTP”. The “intracellular NMP and NDP levels” value (AML blasts [8]; [15]) was “significantly increased”, the “intracellular NTP levels” value (AML blasts [8]; [15]) was “significantly decreased” and the “NAD+ levels” value (AML blasts [8]; blasts from Patient 17, p = 0.03) was “NAD+ levels significantly decreased”. The “NAD+ levels” value (AML blasts [8]; blasts from Patient 19) was “NAD+ levels significantly increased”, the “intracellular NTP levels” value (AML blasts [8]; blasts from Patient 19 (lower exposure), p<0.05) was “significantly reduced NTP levels” and the “extension of median survival” value (PDX AML-04030094 model) was 7 days. The “modulation of baseline OCR” value [9] was “induced moderate modulation of baseline OCR”, the plasma lactate ([10]; C56Bl6 mice) was “elevated by all doses” and the plasma lactate ([10]; NSG mice) was “only elevated by the 5 mg/kg dose”. For the same molecule, the “spontaneous pain: time in the chamber associated with pain relief” value (C57BL/6J mice [2]; IACS-010759-treated vs vehicle-treated mice) was “spent significantly more time in the chamber associated with pain relief”, the “balance and fine motor function” value (C57BL/6J mice [3]; beam walk test, vs vehicle-treated mice) was “significant decrease in balance and fine motor function” and the “OCR in dorsal root ganglia” value (DRG neurons; 3–4 hours and 5 weeks after the last dose) was “dose-dependently inhibited OCR”. For the same molecule, the “intraepidermal nerve fiber density (IENF) in hind paw skin” value (C57BL/6J mice [11]) was “reduced intraepidermal nerve fiber density”, the “expression of ATF3” value (ATF3) was “did not increase” and the “drug exposure associated with increased probability of elevated lactate” value ([12]; equivalent of the nM value) was greater than 4.5 ng/mL. For the same molecule, the “drug exposure associated with increased probability of elevated lactate” value ([12]; plasma IACS-010759, AML and Solid Tumor cohorts) was greater than 8 nM and the “inhibition of mitochondrial complex I” value (mitochondrial complex I) was “selectively inhibited mitochondrial complex I”.
